Results from paper PMC4324449 (ACS Chemical Biology, 2014).

Columns and labels:
[1] = Self-association by concentration-dependent UV–vis absorption; type: physicochemical; conditions: for self-association by UV–vis, in words: concentration-dependent λmax, Tris buffer pH 7.4
Procedure, shortened: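 Absorption spectra recorded over a foldamer dilution series in 10 or 1 mm cuvettes. λmax plotted against concentration and fitted to a monomer-hexamer equilibrium, with monomer and hexamer λmax as fitted variables. Salt series run in 0.05 M Tris, pH 7.4, at varying NaCl, with all salt conditions fitted globally.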

[2] = Self-association by ITC heats of dilution; type: physicochemical; conditions: dilution in TBS, 25 °C
Procedure, shortened: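 Heats of dilution at 25 °C. Foldamer at 1 mM in TBS (0.050 M Tris, 0.150 M NaCl, pH 7.4) injected serially into TBS in the calorimetric cell. Heat per injection taken from the integrated peak area, normalized over accumulated additions and plotted against final foldamer concentration. Fitted to a monomer-dimer-hexamer or monomer-hexamer model, depending on the foldamer.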

Row | Substance | self-association by UV–vis, in words [1] | pK(hex-mon) UV–vis ([1]; concentration dependence of λmax in TBS pH 7.4, monomer-hexamer fit, K in M5) | self-assembly by ITC, in words [2]
1 | (D-Cit-Sal)4-CONH2 [Compound 7] | did not appear to show significant dissociation |  | 
2 | (Lys-Sal)3-CONH2 [Compound 8] | did not show any spectral changes at concentrations as high as 500 μM | <15 | 
3 | (Lys-Sal)4-COOH [Compound 2] | did not appear to associate at all over this concentration range |  | very weak to no self-assembly
